Measured values published in ChEMBL document CHEMBL2331264, “A nitrophenyl-based prodrug type for colorectal targeting of prednisolone, budesonide and celecoxib” (Bioorg Med Chem Lett, 2013).

Experiments:
Clostridium perfringens [1] = assay: Prodrug activation in Clostridium perfringens assessed as prednisolone release under anaerobic conditions at 50 uM up to 24 hrs by HPLC analysis; type: organism-based
Summary of the method: (§1)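 C. perfringens grown overnight on brain heart infusion (BHI) agar, then colonies were suspended in BHI broth to OD600 0.9–1.1. Compound incubated in the suspension under anaerobic conditions, pH 7.4, 37 °C, with a no-bacteria BHI control. Aliquots taken at 0, 2, 4, 6 and 24 h and centrifuged at 10,000 rpm for 10 min. Supernatants were stored at −20 °C, then HPLC for prodrug and released parent drug (n = 3).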

[2] = Metabolic stability in brain heart infusion medium up to 24 hrs by HPLC analysis; type: ADME, tissue-based
Summary of the method: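 Prodrug was incubated in BHI medium without bacteria under anaerobic conditions at pH 7.4 and 37 °C. Aliquots were taken at 0, 2, 4, 6 and 24 h and centrifuged at 10,000 rpm for 10 min. Supernatants were stored at −20 °C, then analysed by an HPLC method that resolves BHI components from prodrug and activation byproducts; n = 3.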

Clostridium perfringens [3] = assay: Prodrug activation in Clostridium perfringens assessed as celecoxib release under anaerobic conditions at 50 uM up to 24 hrs by HPLC analysis; type: organism-based; summary of the method: as §1
[4] = Stability of the compound in simulated human duodenal fluid up to 1500 mins by HPLC analysis; type: ADME; settings: 25 h
[5] = Stability of the compound in simulated human gastric juices up to 1500 mins by HPLC analysis; type: ADME, Gastric juice; settings: 25 h
Caco-2 = assay: Apparent permeability from apical to basolateral side of human Caco2 cells; type: ADME, cell-based
Summary of the method: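 Transport measured across the epithelial monolayer. Samples were drawn from the acceptor reservoir at 0, 30, 60 and 120 min, and fresh buffer was added each time to keep the volume constant. The donor solution was sampled at 120 min. Caffeine was run in two wells in the apical-to-basolateral direction as a routine control.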

| Structure (SMILES) | Drug metabolism (Clostridium perfringens [1]) | Stability [2] | Drug metabolism (Clostridium perfringens [3]) | Stability [4] | Stability [5] | Papp (Caco-2) |
| --- | --- | --- | --- | --- | --- | --- |
| C[C@]12C=CC(=O)C=C1CC[C@@H]1[C@@H]2[C@@H](O)C[C@@]2(C)[C@H]1CC[C@]2(O)C(=O)COC(=O)CCc1ccccc1 | Not Active | Stable |  |  |  |  |
| Cc1ccc(-c2cc(C(F)(F)F)nn2-c2ccc(S(=O)(=O)NC(=O)CCc3ccccc3)cc2)cc1 |  | Stable | Not Active |  |  |  |
| Cc1ccc(-c2cc(C(F)(F)F)nn2-c2ccc(S(=O)(=O)NC(=O)CCc3ccccc3[N+](=O)[O-])cc2)cc1 |  | Stable |  | Stable | Stable | permeable |
| Cc1ccc(-c2cc(C(F)(F)F)nn2-c2ccc(S(=O)(=O)NC(=O)Cc3ccccc3[N+](=O)[O-])cc2)cc1 |  | Stable |  | Stable | Stable | permeable |
| CCCC1O[C@@H]2C[C@H]3[C@@H]4CCC5=CC(=O)C=C[C@]5(C)[C@H]4[C@@H](O)C[C@]3(C)[C@]2(C(=O)COC(=O)CCc2ccccc2[N+](=O)[O-])O1 (stereo not given in full) | Not Active | Stable |  | Stable | Stable | impermeable |
| CCCC1O[C@@H]2C[C@H]3[C@@H]4CCC5=CC(=O)C=C[C@]5(C)[C@H]4[C@@H](O)C[C@]3(C)[C@]2(C(=O)COC(=O)Cc2ccccc2[N+](=O)[O-])O1 (stereo not given in full) | Active | Stable |  | Stable | Stable | permeable |
| C[C@]12C=CC(=O)C=C1CC[C@@H]1[C@@H]2[C@@H](O)C[C@@]2(C)[C@H]1CC[C@]2(O)C(=O)COC(=O)CCc1ccccc1[N+](=O)[O-] | Active | Stable |  | Stable | Stable |  |
| C[C@]12C=CC(=O)C=C1CC[C@@H]1[C@@H]2[C@@H](O)C[C@@]2(C)[C@H]1CC[C@]2(O)C(=O)COC(=O)Cc1ccccc1[N+](=O)[O-] | Active | Stable |  | Stable | Stable |  |
